Laboratory results: ChEMBL document CHEMBL5260843 (J Med Chem, 2019)
Calls of active or inactive are those of the source. The rule behind the calls is not given here.

Legend:
[1] = system: MGC-803; experiment: Induction of ROS generation in human MGC-803 cells at 0.3 uM incubated for 24 hrs by DCFH-DA staining based flow cytometry analysis (reference value: 2.2%); type: functional
[2] = Metabolic stability in human liver microsomes assessed as half life; type: ADME, Microsome
[3] = Metabolic stability in rat liver microsomes assessed as half life; type: ADME, Microsome
[4] = system: MGC-803; experiment: Induction of p27 accumulation in human MGC-803 cells incubated for 24 hrs by Western blot analysis; type: functional, cell-based; settings: dose 1-10 µM
In short: (§1)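 Cells in 6-well plates were exposed to compound for 24 h. MGC-803 were grown in DMEM and KYSE70 in RPMI 1640, both with 10% FBS at 37 °C and 5% CO2. Lysates were made in RIPA with protease inhibitors and quantified by BCA. 30 μg protein was run on 8% SDS-PAGE and blotted to nitrocellulose. Primary antibodies were applied overnight at 4 °C, then HRP secondaries, with ECL and film detection. GAPDH was the loading control. Run three times.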

[5] = biological target: Cullin-4A (Homo sapiens) (UniProt Q13619); experiment: Inhibition of cullin4A neddylation in UBC/DCN1 overactivated human MGC-803 cells at 0.3 to 10 uM incubated for 24 hrs by Western blot analysis; type: cell-based; settings: dose 0.3-10 µM; in short: as §1
[6] = biological target: CDK9/cyclin T1 (Homo sapiens) (UniProt O60563+P50750); experiment: Inhibition of C-terminal His6 tagged full length recombinant human CDK9/full length human Cyclin T1 expressed in baculovirus infected Sf21 cells using 5-FAM-ACSYSPTSPSYSPTSPSYSPTSPSKK as substrate at 10 uM incubated for 60 mins in presence of ATP relative to control
In short: (§2)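 CDK/cyclin complexes were assayed with 3 μM 5-FAM peptide substrate. ATP was 20 μM for CDK1, 30 μM for CDK2, 280 μM for CDK4, 800 μM for CDK6 and 10 μM for CDK9. Buffer was 50 mM HEPES pH 7.5, 0.0015% Brij-35, 10 mM MgCl2 and 2 mM DTT. Reactions ran 60 min at 28 °C and were stopped with EDTA. Caliper conversion values were converted to % inhibition.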

[7] = biological target: T1, Cullin-5 (Homo sapiens) (UniProt Q93034); experiment: Inhibition of cullin5 neddylation in human KYSE-70 cells at 0.3 to 10 uM incubated for 24 hrs by Western blot analysis; type: cell-based; settings: KYSE-70 cell line, dose 0.3-10 µM; in short: as §1
T1 sequence (whole entry): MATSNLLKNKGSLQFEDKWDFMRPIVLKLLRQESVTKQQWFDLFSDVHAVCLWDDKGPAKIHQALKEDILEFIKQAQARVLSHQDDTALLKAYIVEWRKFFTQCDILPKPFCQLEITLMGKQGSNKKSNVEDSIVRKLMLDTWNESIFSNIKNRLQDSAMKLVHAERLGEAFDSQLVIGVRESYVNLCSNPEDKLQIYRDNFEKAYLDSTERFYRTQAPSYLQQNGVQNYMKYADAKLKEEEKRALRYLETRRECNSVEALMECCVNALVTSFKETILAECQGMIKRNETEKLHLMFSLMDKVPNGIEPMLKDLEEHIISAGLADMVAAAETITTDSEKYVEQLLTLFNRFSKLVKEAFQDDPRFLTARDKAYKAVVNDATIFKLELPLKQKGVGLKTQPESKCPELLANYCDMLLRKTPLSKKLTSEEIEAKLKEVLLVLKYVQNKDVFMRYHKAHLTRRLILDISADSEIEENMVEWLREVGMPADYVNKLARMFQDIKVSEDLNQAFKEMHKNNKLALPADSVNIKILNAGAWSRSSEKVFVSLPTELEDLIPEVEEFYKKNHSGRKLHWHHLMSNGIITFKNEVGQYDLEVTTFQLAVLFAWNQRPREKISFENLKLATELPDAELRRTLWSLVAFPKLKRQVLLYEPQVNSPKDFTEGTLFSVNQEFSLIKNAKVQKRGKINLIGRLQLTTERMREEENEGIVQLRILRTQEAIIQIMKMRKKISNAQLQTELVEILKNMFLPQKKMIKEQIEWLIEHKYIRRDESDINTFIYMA

[8] = biological target: Cullin-4A (Homo sapiens) (UniProt Q13619); experiment: Inhibition of cullin4A neddylation in human KYSE-70 cells at 0.3 to 10 uM incubated for 24 hrs by Western blot analysis; type: cell-based; settings: KYSE-70 cell line, dose 0.3-10 µM; in short: as §1
[9] = system: KYSE-70; experiment: Induction of p21 accumulation in human KYSE-70 cells incubated for 24 hrs by Western blot analysis; type: functional, cell-based; settings: dose 0.3-10 µM; in short: as §1
[10] = biological target: Cyclin-dependent kinase 1/cyclin B (Homo sapiens) (UniProt P06493+P14635+Q8WWL7+O95067); experiment: Inhibition of C-terminal His6 tagged human full length CDK1/N-terminal GST-tagged human full length Cyclin B expressed in baculovirus infected Sf21 cells using 5-FAM-QSPKKG-CONH2 as substrate at 10 uM incubated for 60 mins in presence of ATP relative to control; in short: as §2
[11] = biological target: T1, Cullin-5 (Homo sapiens); experiment: Inhibition of cullin5 neddylation in UBC/DCN1 overactivated human MGC-803 cells at 0.3 to 10 uM incubated for 24 hrs by Western blot analysis; type: cell-based; settings: dose 0.3-10 µM; in short: as §1
[12] = biological target: Cullin-4B (Homo sapiens) (UniProt Q13620); experiment: Inhibition of cullin4B neddylation in UBC/DCN1 overactivated human MGC-803 cells at 0.3 to 10 uM incubated for 24 hrs by Western blot analysis; type: cell-based; settings: dose 0.3-10 µM; in short: as §1
[13] = system: KYSE-70 cell line; experiment: Inhibition of cullin2 neddylation in human KYSE-70 cells at 0.3 to 10 uM incubated for 24 hrs by Western blot analysis; type: cell-based; settings: dose 0.3-10 µM; in short: as §1
[14] = biological target: Tyrosine-protein kinase BTK (Homo sapiens) (UniProt Q06187); experiment: Inhibition of N-terminal GST-tagged full length human BTK (2 to 659 residues) expressed in Sf21 insect cells using 5-FAM-EAIYAAPFAKKK as substrate at 10 uM incubated for 60 mins relative to control
In short: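 Mobility-shift kinase assay with BTK at 5 nM, 3 μM 5-FAM peptide and 90 μM ATP. Buffer was 50 mM HEPES pH 7.5, 0.0015% Brij-35, 10 mM MgCl2 and 2 mM DTT. Reactions ran 60 min at 28 °C and were stopped with EDTA. Substrate conversion was read on Caliper and converted to % inhibition.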

[15] = system: MGC-803; experiment: Inhibition of cullin3 neddylation in UBC/DCN1 overactivated human MGC-803 cells at 3 uM incubated for 24 hrs by Western blot analysis; type: cell-based; in short: as §1
[16] = biological target: DCN1-like protein 1/NEDD8-conjugating enzyme Ubc12 (Homo sapiens) (UniProt Q96GG9+P61081); settings: dose 500.0 nM, time 1.0 hrs
Sequence of DCN1-like protein 1/NEDD8-conjugating enzyme Ubc12 (Homo sapiens) (P61081 whole entry, looked up): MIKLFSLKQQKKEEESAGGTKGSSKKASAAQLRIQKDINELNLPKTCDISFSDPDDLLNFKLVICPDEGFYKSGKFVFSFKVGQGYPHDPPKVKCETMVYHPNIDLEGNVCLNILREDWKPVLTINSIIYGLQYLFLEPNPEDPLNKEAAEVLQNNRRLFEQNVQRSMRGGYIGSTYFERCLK
Sequence of DCN1-like protein 1/NEDD8-conjugating enzyme Ubc12 (Homo sapiens) (Q96GG9 whole entry, looked up): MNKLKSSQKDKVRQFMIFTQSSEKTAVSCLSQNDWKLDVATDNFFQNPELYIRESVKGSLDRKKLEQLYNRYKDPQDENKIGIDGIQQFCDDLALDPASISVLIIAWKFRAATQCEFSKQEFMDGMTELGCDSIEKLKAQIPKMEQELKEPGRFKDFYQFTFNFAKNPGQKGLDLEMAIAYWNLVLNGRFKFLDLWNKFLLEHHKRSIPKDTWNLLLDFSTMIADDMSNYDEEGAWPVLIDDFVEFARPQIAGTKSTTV

Sequence of Cullin-4A (Homo sapiens) (Q13619 whole entry): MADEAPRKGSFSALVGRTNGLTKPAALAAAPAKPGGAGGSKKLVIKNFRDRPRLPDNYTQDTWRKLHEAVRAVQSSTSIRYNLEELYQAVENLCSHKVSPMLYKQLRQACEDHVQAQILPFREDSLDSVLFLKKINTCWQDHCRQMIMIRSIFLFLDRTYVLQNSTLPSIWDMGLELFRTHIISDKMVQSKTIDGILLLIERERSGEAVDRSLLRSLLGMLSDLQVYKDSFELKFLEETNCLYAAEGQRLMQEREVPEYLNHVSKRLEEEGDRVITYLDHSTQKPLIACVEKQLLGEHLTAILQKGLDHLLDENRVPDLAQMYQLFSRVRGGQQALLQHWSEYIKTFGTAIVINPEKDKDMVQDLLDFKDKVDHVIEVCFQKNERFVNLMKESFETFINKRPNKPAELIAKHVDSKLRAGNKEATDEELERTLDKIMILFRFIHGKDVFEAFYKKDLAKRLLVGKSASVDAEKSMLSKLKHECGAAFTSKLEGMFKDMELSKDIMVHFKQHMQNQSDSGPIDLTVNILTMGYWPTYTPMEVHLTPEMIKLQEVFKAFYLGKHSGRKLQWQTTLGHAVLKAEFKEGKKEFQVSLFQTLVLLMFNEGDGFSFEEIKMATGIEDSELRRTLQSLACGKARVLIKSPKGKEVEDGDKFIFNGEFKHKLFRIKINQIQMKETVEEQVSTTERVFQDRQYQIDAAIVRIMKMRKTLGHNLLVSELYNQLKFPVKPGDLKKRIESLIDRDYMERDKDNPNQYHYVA
Sequence of Cullin-4B (Homo sapiens) (Q13620 whole entry): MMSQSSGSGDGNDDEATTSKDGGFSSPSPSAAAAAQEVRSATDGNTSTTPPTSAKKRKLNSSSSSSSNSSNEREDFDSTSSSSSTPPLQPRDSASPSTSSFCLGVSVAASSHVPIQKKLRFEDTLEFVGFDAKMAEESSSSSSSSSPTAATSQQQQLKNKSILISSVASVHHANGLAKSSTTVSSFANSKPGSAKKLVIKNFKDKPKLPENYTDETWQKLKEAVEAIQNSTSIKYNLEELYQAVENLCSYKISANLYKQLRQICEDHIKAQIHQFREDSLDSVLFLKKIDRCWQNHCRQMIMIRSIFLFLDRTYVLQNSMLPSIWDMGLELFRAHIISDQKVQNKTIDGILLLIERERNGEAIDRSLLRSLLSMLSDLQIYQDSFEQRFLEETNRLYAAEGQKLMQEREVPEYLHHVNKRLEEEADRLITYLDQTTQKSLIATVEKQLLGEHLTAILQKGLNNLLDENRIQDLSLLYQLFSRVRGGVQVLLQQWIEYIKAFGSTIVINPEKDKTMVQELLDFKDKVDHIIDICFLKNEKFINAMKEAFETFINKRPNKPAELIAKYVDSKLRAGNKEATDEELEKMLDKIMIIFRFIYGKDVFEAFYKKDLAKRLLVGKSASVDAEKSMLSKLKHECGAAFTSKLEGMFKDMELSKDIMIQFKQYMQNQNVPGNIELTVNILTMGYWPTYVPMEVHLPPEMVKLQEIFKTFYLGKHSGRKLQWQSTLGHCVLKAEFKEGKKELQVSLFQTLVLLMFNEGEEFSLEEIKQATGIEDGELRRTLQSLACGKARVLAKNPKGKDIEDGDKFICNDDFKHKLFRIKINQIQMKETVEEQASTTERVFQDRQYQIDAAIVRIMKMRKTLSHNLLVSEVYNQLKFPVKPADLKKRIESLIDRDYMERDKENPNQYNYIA
Sequence of Tyrosine-protein kinase BTK (Homo sapiens) (Q06187 whole entry, the tested form may be a part): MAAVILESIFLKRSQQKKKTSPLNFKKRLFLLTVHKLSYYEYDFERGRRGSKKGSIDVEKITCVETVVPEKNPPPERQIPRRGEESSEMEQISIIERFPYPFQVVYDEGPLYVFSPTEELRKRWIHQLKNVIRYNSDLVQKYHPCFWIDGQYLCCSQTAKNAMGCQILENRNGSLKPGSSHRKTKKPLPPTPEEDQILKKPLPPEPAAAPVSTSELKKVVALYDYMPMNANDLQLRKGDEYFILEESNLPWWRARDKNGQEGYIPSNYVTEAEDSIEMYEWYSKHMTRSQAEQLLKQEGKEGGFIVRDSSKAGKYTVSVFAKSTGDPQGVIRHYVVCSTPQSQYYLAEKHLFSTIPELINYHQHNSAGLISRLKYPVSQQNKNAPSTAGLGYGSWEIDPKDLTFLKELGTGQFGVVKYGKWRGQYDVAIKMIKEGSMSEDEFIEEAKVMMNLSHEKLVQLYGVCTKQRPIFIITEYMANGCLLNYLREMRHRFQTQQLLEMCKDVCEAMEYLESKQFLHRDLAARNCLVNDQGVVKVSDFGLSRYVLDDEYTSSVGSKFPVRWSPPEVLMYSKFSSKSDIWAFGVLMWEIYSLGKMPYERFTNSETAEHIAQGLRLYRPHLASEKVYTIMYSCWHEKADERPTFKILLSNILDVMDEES

half-life [2]: < 5 min
half-life [3]: < 5 min
inhibition [5]: inactive
inhibition [6]: -8.4%
inhibition [7]: inactive
inhibition [8]: inactive
inhibition [10]: 9.6%
inhibition [11]: inactive
inhibition [12]: inactive
inhibition [14]: 13.6%
inhibition [16]: Active
Compound: Cc1cc(Sc2nnnn2CCN(C)C)n2nc(SCc3ccc(Cl)cc3)nc2n1.Cl
Activity [1]: 2.8%
Activity [4]: Dose-Dependent Effect
Activity [9]: Dose-Dependent Effect
inhibition [13]: inactive
inhibition [15]: Active
